# aSyn 5UTR inh – MLPCN primary screen, SNCA 5' untranslated region; inhibition, % (tested at 7.5 µM); alpha-synuclein 5'UTR reporter, inhibitor activity; 300,000 tested, 0.82% active; in the data active = inhibition above about 60%; inconclusive = no clear call, values can overlap the other calls;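 also: H4 neuroglioblastoma cells stably carrying SNCA 5'UTR luciferase fusion; 0% = DMSO wells and 100% = positive control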
# 697 NFkB inh – inhibitors of the PMA/ionomycin-induced NF-kB reporter in 697 B cells; 697 B-cell NF-kB luciferase reporter, 16 h; inhibition, % at 4 µM; 330,000 tested, 0.33% active; in the data active = inhibition above about 35%
# TAG inh – inhibitors of triacylglycerol accumulation. H9c2 cells, Nile Red lipid (TAG) fluorescence; cells loaded with 200 µM oleic acid. inhibition, % at 12.5 µM. 230,000 tested, 0.66% active. AID 651582;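 active = pattern-corrected inhibition of lipid staining of at least 50% with the nuclear-stain viability signal not falling by more than 50%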;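 also: 0% = DMSO wells and 100% = triacsin C control wells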
# Jurkat NFkB inh – lowers PMA/ionomycin-induced NF-kB signal in Jurkat cells; PMA/ionomycin-induced NF-kB luciferase reporter, luminescence; inhibition, % at 4 µM; 330,000 tested, 0.53% active; in the data active = inhibition above about 50%
# Hep lipid drop – hepatic lipid droplet formation modulation; AID 1656; 240,000 tested, 0.4% active; AML12 mouse hepatocytes, oleate lipid droplets, BODIPY imaging; inhibition, % at 6.5 µM;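 active = lipid droplet intensity inhibited by at least 50%, with more than 500 cells counted; inconclusive = wells with under 300 cells, treated as cytotoxic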
#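 Technique: fluorescence imaging, 20x objective, two fields per well / Assay system: AML12 hepatocytes (mouse) / Measure: % inhibition of lipid droplet signal / Doses: 6.5 µM single-point dosing / Incubation: overnight exposure / Reagent: 100 µM oleic acid challenge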
# APP transl inh – APP translation inhibition; 190,000 tested, 0.82% active; inhibition, % at 2 µM; SH-SY5Y APP 5'UTR-luciferase reporter, luminescence;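 active = inhibition above a set limit, derived from the sample mean plus 3 SD, cut at about 45% in these data; inconclusive = one replicate passes the limit while the other fails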
# Jurkat NFkB conf – inhibitors of the PMA/ionomycin-induced NF-kB reporter in Jurkat cells, retest | shares compounds with Jurkat NFkB inh | Jurkat NF-kB luciferase, 16 h | inhibition, % at 4 µM | 2,700 tested, 27% active | AID 435020;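 active = inhibition reaching about 45% at 4 µM in either replicate, limit read from the data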;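 also: plate controls were PMA/ionomycin stimulated DMSO wells for no effect and unstimulated DMSO wells for full effect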
# 697 NFkB conf – inhibitors of the PMA/ionomycin-induced NF-kB reporter in 697 B cells, retest; shares compounds with 697 NFkB inh; 697 B-cell NF-kB luciferase, 16 h; inhibition, % at 4 µM; 2,000 tested, 35% active; in the data active = inhibition mostly above about 28%, no sharp cut-off; inactive = mostly below about 22%
# An asterisk follows results filed as active; i = inactive; ? = inconclusive; / = no result given. Rows were chosen to be rich in hits. Some 1.9% of all compounds tested hit in one or more screens of this group.
SMILES,aSyn 5UTR inh,697 NFkB inh,TAG inh,Jurkat NFkB inh,Hep lipid drop,APP transl inh,Jurkat NFkB conf,697 NFkB conf
Cc1[nH]c2ccccc2c1/C=N/n1cnnc1,9.4,6.8,-16.0,-18.9,/,-4.7,/,/
Fc1ccc(NC(=S)Nc2ccc(Cl)cc2Cl)cc1,-28.1,-13.4,/,7.4,-22.9,-1.9,/,/
c1ccc2c(c1)OCCOCCOCCOCCOCCOc1ccccc1OCCOCCOCCO2,14.8,-0.7,/,15.5,-34.5,23.4,/,/
Cc1nc(Nc2ccccc2)sc1-c1ccccc1,-43.9,-303.1,/,-164.1,-7.2,-187.0,-81.5,-150.9
Cn1nc(CC(=O)Nc2ccc(N3CCN(C(=O)OC(C)(C)C)CC3)cc2)c2ccccc2c1=O,77.4*,46.3*,-28.1,55.2*,17.9,9.6,53.0*,1.0
O=C(COc1ccccc1Cl)Nc1ccc(Cl)cn1,-54.8,-51.7,-32.3,-153.4,/,-198.0,-99.2,/
N=c1c2c(-c3ccccc3)c(-c3ccccc3)n(Cc3ccccc3)c2ncn1CCCn1ccnc1,33.3,37.4*,/,57.7*,/,83.1*,42.1,24.1*
Cc1ccc(OCCN2CCN(c3ncnc4sc(C)c(C)c34)CC2)cc1,-3.8,43.2*,/,67.3*,-17.9,/,66.1*,55.8*
CN(C)c1cc[n+](CC(=O)c2ccc(-c3ccccc3)cc2)cc1,40.1,61.8*,-7.9,73.2*,2.2,3.1,60.2*,46.0*
COc1cccc(-c2nc(-c3cccs3)no2)c1,-55.2,-288.8,-3.0,-162.8,-3.1,/,-131.3,-310.9
C=C1C(=O)[C@@]23[C@H](O)C[C@@H]4C(C)(C)CC[C@H](O)[C@]4(C)[C@@H]2C[C@H](O)[C@@H]1[C@H]3O,-5.6,-79.8,-9.8,-12.2,-19.6,33.4,/,/
O=C(c1cccs1)c1ccc(-c2cccs2)s1,14.8,-381.1,-0.6,-190.7,/,-158.4,-100.4,-283.3
Cc1ccc2[nH]c3c(c2c1)CCCC3NC(=O)CCl (stereo unspecified),15.1,-261.7,/,97.5*,28.0,/,94.7*,-52.4
O=[N+]([O-])c1cc(/C=N/O)ccc1N1CCCC1,26.2,-15.7,10.1,-18.4,-7.7,-15.6,/,/
O=C(Oc1ccc2ccccc2c1Br)N1CCCCCC1,26.2,i,-0.8,-308.3,/,-172.4,-102.8,i
COc1cc(CSc2nnnn2-c2ccc(C)cc2)cc(OC)c1OC,14.6,44.2*,/,58.7*,-17.1,-7.4,60.2*,47.1*
COc1ccc(CCNc2ncnc3c2oc2ccccc23)cc1OC,-44.3,46.9*,/,62.0*,/,12.2,57.4*,54.0*
CCOC(=O)c1c(C)[nH]c(C(=O)Nc2ccc(C)c(Cl)c2)c1C,-107.9,-166.3,/,-164.8,-2.1,-162.6,-82.0,/
C/C(=N\Nc1ccc(F)cc1F)c1cccs1,-87.6,-14.3,/,-12.6,2.9,-12.1,/,/
COc1ccc(-c2c(C)nn3c(N)c(-c4ccccc4)cnc23)cc1OC,31.7,5.9,20.6,2.0,-17.2,/,/,/
Cc1cc(N2CCN(c3nc4ccccc4s3)CC2)n2ncnc2n1,-41.9,53.7*,/,61.7*,/,11.8,54.0*,42.0*
Cc1cc(NCCN2CCOCC2)n2ncc(-c3ccccc3)c2n1,-61.9,-139.3,1.4,-178.5,/,-41.5,-87.6,/
CC(C)Cn1c(N)c(C(=O)CSc2ccc3c(c2)OCCO3)c(=O)n(C)c1=O,-24.6,38.6*,-114.4,54.3*,/,-2.7,46.8,-5.0
Cc1cccc(C(=O)OCC(=O)c2ccc(CC(=O)N3CCOCC3)s2)c1C,/,7.5,-8.1,5.8,/,/,/,/
CC(=O)Nc1cccc(OCC(=O)Nc2ccccc2)c1,-114.0,-5.5,-7.2,-44.6,1.6,-23.5,/,/
N#CC1=C2SC=C(c3ccc(Br)cc3)N2CCCC1=O,-257.0,-179.5,1.3,-209.9,-4.4,-175.8,-88.1,/
